Active and inactive are the calls of the source.
Tests used:
Klebsiella pneumoniae [1] = assay: Antimicrobial activity against extended spectrum beta-lactamase and carbapenemase producing Klebsiella pneumoniae ESBL L174 incubated for 48 hrs by microdilution broth method; assay type: functional, organism-based
Summary of the method: (§1)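 Stocks in DMSO were diluted at least 10-fold into Mueller-Hinton broth, then 2-fold serially diluted in MH from 500 to 15.6 μg/ml. Bacteria were added, with DMSO-only dilution controls, and incubated at 37 °C for 48 h. Growth was scored at 24 and 48 h. MIC was the lowest concentration with no growth. Run in quadruplicate.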

[2] = tested on: Stenotrophomonas maltophilia; assay: Antimicrobial activity against metallo beta-lactamases producing Stenotrophomonas maltophilia GM24 incubated for 48 hrs by microdilution broth method; assay type: functional, organism-based; summary of the method: as §1
Escherichia coli [3] = assay: Antimicrobial activity against broad spectrum beta-lactamase producing Escherichia coli GB 8 incubated for 48 hrs by microdilution broth method; assay type: functional, organism-based; summary of the method: as §1
Escherichia coli [4] = assay: Antimicrobial activity against broad spectrum beta-lactamase producing Escherichia coli MISC 206 incubated for 48 hrs by microdilution broth method; assay type: functional, organism-based; summary of the method: as §1
Klebsiella pneumoniae [5] = assay: Antimicrobial activity against AmpC producing Klebsiella pneumoniae KLEB 249 incubated for 48 hrs by microdilution broth method; assay type: functional, organism-based; summary of the method: as §1
Moraxella catarrhalis [6] = assay: Antimicrobial activity against Moraxella catarrhalis clinical isolates incubated for 48 hrs by microdilution broth method; assay type: functional; summary of the method: as §1
Escherichia coli [7] = assay: Antimicrobial activity against extended spectrum beta-lactamase and carbapenemase producing Escherichia coli ESBL L108 incubated for 48 hrs by microdilution broth method; assay type: functional, organism-based; summary of the method: as §1
Citrobacter freundii [8] = assay: Antimicrobial activity against AmpC producing Citrobacter freundii CITRO 21 incubated for 48 hrs by microdilution broth method; assay type: functional, organism-based; summary of the method: as §1
Enterococcus faecalis = assay: Antimicrobial activity against Enterococcus faecalis ATCC 29212 incubated for 48 hrs by microdilution broth method; assay type: functional, organism-based; summary of the method: as §1
[9] = tested on: Mycobacterium tuberculosis; assay: Antimicrobial activity against Mycobacterium tuberculosis H37Rv incubated for 48 hrs by microdilution broth method; assay type: functional
Citrobacter freundii [10] = assay: Antimicrobial activity against extended spectrum beta-lactamase producing Citrobacter freundii Citro 314 incubated for 48 hrs by microdilution broth method; assay type: functional, organism-based; summary of the method: as §1
Moraxella catarrhalis [11] = assay: Bactericidal activity against Moraxella catarrhalis clinical isolates incubated for 48 hrs by microdilution broth method and standard plating method; assay type: functional
Summary of the method: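 Broth microdilution in Mueller-Hinton broth, 2-fold series from 500 to 15.6 μg/ml, with DMSO-only controls, 37 °C for 48 h. Wells showing no growth were plated (10 μL) on MH agar. MBC was the lowest concentration giving no growth on plating. Run in quadruplicate.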

Klebsiella pneumoniae [12] = assay: Antimicrobial activity against extended spectrum beta-lactamase and carbapenemase producing Klebsiella pneumoniae KPC L133 incubated for 48 hrs by microdilution broth method; assay type: functional, organism-based; summary of the method: as §1
Acinetobacter baumannii [13] = assay: Antimicrobial activity against extended spectrum beta-lactamase and carbapenemase producing Acinetobacter baumannii L185 incubated for 48 hrs by microdilution broth method; assay type: functional, organism-based; summary of the method: as §1
Escherichia coli [14] = assay: Antimicrobial activity against extended spectrum beta-lactamase and carbapenemase producing Escherichia coli ESBL L109 incubated for 48 hrs by microdilution broth method; assay type: functional, organism-based; summary of the method: as §1
Escherichia coli [15] = assay: Antimicrobial activity against extended spectrum beta-lactamase producing Escherichia coli MISC 262 incubated for 48 hrs by microdilution broth method; assay type: functional, organism-based; summary of the method: as §1
Klebsiella pneumoniae [16] = assay: Antimicrobial activity against AmpC producing Klebsiella pneumoniae MISC 304 incubated for 48 hrs by microdilution broth method; assay type: functional, organism-based; summary of the method: as §1
Staphylococcus aureus = assay: Antimicrobial activity against Staphylococcus aureus ATCC 25923 incubated for 48 hrs by microdilution broth method; assay type: functional, organism-based; summary of the method: as §1
Escherichia coli [17] = assay: Antimicrobial activity against Escherichia coli ATCC 25922 incubated for 48 hrs by microdilution broth method; assay type: functional, organism-based; summary of the method: as §1
Acinetobacter baumannii [18] = assay: Antimicrobial activity against extended spectrum beta-lactamase and carbapenemase producing Acinetobacter baumannii L186 incubated for 48 hrs by microdilution broth method; assay type: functional, organism-based; summary of the method: as §1
Pseudomonas aeruginosa = assay: Antimicrobial activity against Pseudomonas aeruginosa ATCC 27853 incubated for 48 hrs by microdilution broth method; assay type: functional, organism-based; summary of the method: as §1
Acinetobacter baumannii [19] = assay: Antimicrobial activity against extended spectrum beta-lactamase and carbapenemase producing Acinetobacter baumannii L187 incubated for 48 hrs by microdilution broth method; assay type: functional, organism-based; summary of the method: as §1

O=C1CC(Sc2ccccc2F)N1C(=O)NCc1ccccc1 (racemic)
50 µg/mL: MBC (Moraxella catarrhalis [11])
3.13 µg/mL: MIC [9]
25 µg/mL: MIC (Moraxella catarrhalis [6])
inactive: MIC (Klebsiella pneumoniae [1]) | MIC [2] | MIC (Escherichia coli [3]) | MIC (Escherichia coli [4]) | MIC (Klebsiella pneumoniae [5]) | MIC (Escherichia coli [7]) | MIC (Citrobacter freundii [8]) | MIC (Enterococcus faecalis) | MIC (Citrobacter freundii [10]) | MIC (Klebsiella pneumoniae [12]) | MIC (Acinetobacter baumannii [13]) | MIC (Escherichia coli [14]) | MIC (Escherichia coli [15]) | MIC (Klebsiella pneumoniae [16]) | MIC (Staphylococcus aureus) | MIC (Escherichia coli [17]) | MIC (Acinetobacter baumannii [18]) | MIC (Pseudomonas aeruginosa) | MIC (Acinetobacter baumannii [19])

O=C1CC(Sc2ccc(F)cc2)N1C(=O)NCc1ccccc1 (racemic)
6.25 µg/mL: MIC [9]
inactive: MIC (Klebsiella pneumoniae [1]) | MIC [2] | MIC (Escherichia coli [3]) | MIC (Escherichia coli [4]) | MIC (Klebsiella pneumoniae [5]) | MIC (Escherichia coli [7]) | MIC (Citrobacter freundii [8]) | MIC (Enterococcus faecalis) | MIC (Citrobacter freundii [10]) | MIC (Klebsiella pneumoniae [12]) | MIC (Acinetobacter baumannii [13]) | MIC (Escherichia coli [14]) | MIC (Escherichia coli [15]) | MIC (Klebsiella pneumoniae [16]) | MIC (Staphylococcus aureus) | MIC (Escherichia coli [17]) | MIC (Acinetobacter baumannii [18]) | MIC (Pseudomonas aeruginosa) | MIC (Acinetobacter baumannii [19])
25 µg/mL: MIC (Moraxella catarrhalis [6]) | MBC (Moraxella catarrhalis [11])
